Results published in ChEMBL document CHEMBL5131398, “Novel nucleocapsid protein-targeting phenanthridine inhibitors of SARS-CoV-2” (Eur J Med Chem, 2022).

Legend:
SARS-CoV-2 [1] = experiment: Antiviral activity against Severe acute respiratory syndrome coronavirus 2 infected in African green monkey Vero E6 cells assessed as inhibition of viral cytopathic effect at 200 uM incubated for 72 hrs by CCK8 assay relative to control; type: functional; design: scale not given: the % may be the effect or the level left
SARS-CoV-2 [2] = experiment: Antiviral activity against Severe acute respiratory syndrome coronavirus 2 infected in African green monkey Vero E6 cells assessed as inhibition of viral cytopathic effect at 1.6 uM incubated for 72 hrs by CCK8 assay relative to control; type: functional; design: scale not given: the % may be the effect or the level left
SARS-CoV-2 [3] = experiment: Antiviral activity against Severe acute respiratory syndrome coronavirus 2 infected in African green monkey Vero E6 cells assessed as inhibition of viral cytopathic effect at 8 uM incubated for 72 hrs by CCK8 assay relative to control; type: functional; design: scale not given: the % may be the effect or the level left
Vero C1008 = experiment: Cytotoxicity against African green monkey Vero E6 cells assessed as reduction in cell viability incubated for 72 hrs by CCK8 assay; type: toxicity, cell-based; settings: chlorocebus sabaeus, vero c1008, 72 h
Summary of the method: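 Vero E6 cells were seeded and grown overnight, then exposed to a range of compound concentrations for 72 h. Viability was read by CCK8. Triplicate.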

SARS-CoV-2 [4] = experiment: Antiviral activity against Severe acute respiratory syndrome coronavirus 2 infected in African green monkey Vero E6 cells assessed as inhibition of viral cytopathic effect at 0.064 uM incubated for 72 hrs by CCK8 assay relative to control; type: functional; design: scale not given: the % may be the effect or the level left
SARS-CoV-2 [5] = experiment: Antiviral activity against Severe acute respiratory syndrome coronavirus 2 infected in African green monkey Vero E6 cells assessed as inhibition of viral cytopathic effect at 0.32 uM incubated for 72 hrs by CCK8 assay relative to control; type: functional; design: scale not given: the % may be the effect or the level left
SARS-CoV-2 [6] = experiment: Antiviral activity against Severe acute respiratory syndrome coronavirus 2 infected in African green monkey Vero E6 cells assessed as inhibition of viral cytopathic effect at 40 uM incubated for 72 hrs by CCK8 assay relative to control; type: functional; design: scale not given: the % may be the effect or the level left
SARS-CoV-2 [7] = experiment: Antiviral activity against Severe acute respiratory syndrome coronavirus 2 infected in African green monkey Vero E6 cells assessed as inhibition of viral cytopathic effect incubated for 72 hrs by CCK8 assay; type: functional, organism-based; settings: Severe acute respiratory syndrome coronavirus 2, Vero C1008, 72 h
SARS-CoV-2 [8] = experiment: Antiviral activity against Severe acute respiratory syndrome coronavirus 2 infected in African green monkey Vero E6 cells assessed as reduction in viralN-terminal 6-histidine tagged RNA copies at 12.5 uM incubated for 48 hrs by RT-qPCR analysis relative to control; type: functional; design: scale not given: the % may be the effect or the level left
SARS-CoV-2 [9] = experiment: Antiviral activity against Severe acute respiratory syndrome coronavirus 2 infected in African green monkey Vero E6 cells assessed as reduction in viral RNA copies at 50 uM incubated for 48 hrs by RT-qPCR analysis relative to control; type: functional; design: scale not given: the % may be the effect or the level left
SARS-CoV-2 [10] = experiment: Antiviral activity against Severe acute respiratory syndrome coronavirus 2 infected in African green monkey Vero E6 cells assessed as reduction in viral RNA copies at 6.25 uM incubated for 48 hrs by RT-qPCR analysis relative to control; type: functional; design: scale not given: the % may be the effect or the level left
SARS-CoV-2 [11] = experiment: Antiviral activity against Severe acute respiratory syndrome coronavirus 2 infected in African green monkey Vero E6 cells assessed as reduction in viral RNA copies at 3.125 uM incubated for 48 hrs by RT-qPCR analysis relative to control; type: functional; design: scale not given: the % may be the effect or the level left
SARS-CoV-2 [12] = experiment: Antiviral activity against Severe acute respiratory syndrome coronavirus 2 infected in African green monkey Vero E6 cells assessed as reduction in viral RNA copies at 100 uM incubated for 48 hrs by RT-qPCR analysis relative to control; type: functional; design: scale not given: the % may be the effect or the level left

Row | Structure (SMILES) | Activity (SARS-CoV-2 [1]) [%] | Activity (SARS-CoV-2 [2]) [%] | Activity (SARS-CoV-2 [3]) [%] | CC50 (Vero C1008) [µM] | Activity (SARS-CoV-2 [4]) [%] | Activity (SARS-CoV-2 [5]) [%] | Activity (SARS-CoV-2 [6]) [%] | EC50 (SARS-CoV-2 [7]) [µM] | Activity (SARS-CoV-2 [8]) [%] | Activity (SARS-CoV-2 [9]) [%] | Activity (SARS-CoV-2 [10]) [%] | Activity (SARS-CoV-2 [11]) [%] | Activity (SARS-CoV-2 [12]) [%]
1 | CCC(CC)COC(=O)[C@H](C)N[P@](=O)(OC[C@H]1O[C@@](C#N)(c2ccc3c(N)ncnn23)[C@H](O)[C@@H]1O)Oc1ccccc1 | 81.893 | 56.674 | 103.72 | > 200 | 16.557 | 22.283 | 97.265 | – | – | – | – | – | –
2 | CCN1Cc2cc(OC)c(OC)cc2-c2cccc(N)c21 | 97.85 | 69.61 | 73.32 | > 200 | 42.07 | 44.04 | 87.56 | 3.69 | 61.27 | 76.41 | 53.79 | 45.99 | 72.33
3 | CCN1Cc2cc(OC)c(OC)cc2-c2cccc(NC(=O)C(F)(F)F)c21 | 99.6 | 84.14 | 82.36 | > 200 | 49.07 | 66.95 | 87.41 | 2.18 | 68.79 | 68.9 | 54.85 | 56.23 | 97.83
